Reference: article PMC3273977 (International Journal of Nanomedicine, 2012)

What was measured:
P-glycoprotein (P-gp) = settings: cited from earlier work
HK-2 cells = assay: In vitro cytotoxicity, sulforhodamine B assay; assay type: cell-based; settings: Homo sapiens, HK-2, 24 h, read-out: IC50 cell viability
[1] = system: collagen 1A2, PAI-1, fibronectin, and MCP-1; assay: Renal mRNA expression of profibrotic genes; assay type: in vivo; settings: UUO mice 3 days; three daily ip injections 50 mg/kg sunitinib malate
Outline: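 Male C57Bl/6J mice, 3-day UUO; groups n=6–7; single iv test compound or sunitinib malate, or ip sunitinib malate 50 mg/kg with later doses at 24 and 48 h. TaqMan qRT-PCR on whole kidney and cortex. mRNA normalized to TBP and expressed relative to non-obstructed control mice (set at 1). Mean ± SEM; one-way ANOVA, P < 0.05.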

[2] = Plasma pharmacokinetics after a single intravenous injection; assay type: in vivo, mice
Outline: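 Male C57Bl/6J mice (n = 15) received one intravenous dose of sunitinib malate, 1.7 μmol/kg (0.9 mg/kg), equimolar to a 20 mg/kg lysozyme conjugate. Blood was taken by cheek puncture at 1 min and at sacrifice time points, then centrifuged. Plasma sunitinib was measured by LC-MS/MS against standards of 10 ng/mL–1 μg/mL. Values are % of dose, assuming plasma volume 0.05 mL/g. Parameters come from two-compartment curve fitting.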

[3] = system: UUO-induced tubulointerstitial fibrosis; assay: Overall antifibrotic effect in UUO-induced tubulointerstitial fibrosis; assay type: in vivo; settings: UUO mice, daily 50 mg/kg sunitinib malate
Outline: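 Male C57Bl/6J mice weighing 13–25 g had unilateral ureteral obstruction and were killed after 3 days. Sunitinib malate was given as three daily intraperitoneal injections of 50 mg/kg (94 μmol/kg), n = 7. Controls were normal mice and untreated UUO mice, n = 6 each. Kidneys were scored for collagen IV, vimentin and α-SMA immunostaining and p-PDGFR-β (Tyr740) Western blot. Data are mean ± SEM.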

[4] = system: tyrosine kinases in HK-2 cells; assay: Inhibition of tyrosine kinase phosphorylation after uptake in HK-2 cells; assay type: cell-based, human; settings: 10 μM, 24 hours incubation of HK-2 cells, lysis, ATP stimulation, Western blot
Outline: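 HK-2 cells were seeded at 1.5 × 10^4 per well, serum-starved overnight, then given 10 μM test compound or 0.1% (v/v) DMSO control for 24 h. Cells were PBS-washed and lysed with protease and phosphatase inhibitors, and protein was measured by BCA. Lysate was mixed with an equal volume of 10 μM ATP in Abl buffer (pH 7.5) and held 60 min at 37°C. 10 μg protein went to SDS-PAGE, anti-phosphotyrosine (PY20) blot and densitometry.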

ABCG2 = settings: cited from earlier work
[5] = system: α-SMA, collagen IV, and vimentin; assay: Immunostaining of fibrotic markers in kidney sections, UUO model; assay type: in vivo; settings: UUO mice 3 days; daily 50 mg/kg sunitinib malate ip
Outline: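 Male C57Bl/6J mice, 3-day UUO; n=7 per treatment group, n=6 per control. Dosing: single iv test compound (40 mg/kg conjugate) or equimolar iv sunitinib malate (3.4 μmol/kg), or ip sunitinib malate 50 mg/kg with 2nd/3rd doses at 24 and 48 h. Sections 3 μm, peroxide/azide block pH 5.8; 15-min boil citrate pH 6.0 (collagen IV, vimentin) or Tris/EDTA pH 9.0 (α-SMA); primaries 1 h RT (1:400, 1:400, 1:200).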

PDGFR-β = PDGFR-β (Mus musculus, UniProt P05622); assay: Western blot of p-PDGFR-β in renal cortex, UUO model; assay type: in vivo; settings: UUO mice 3 days; three daily ip injections 50 mg/kg sunitinib malate
PDGFR-β, sequence (P05622 32-1098): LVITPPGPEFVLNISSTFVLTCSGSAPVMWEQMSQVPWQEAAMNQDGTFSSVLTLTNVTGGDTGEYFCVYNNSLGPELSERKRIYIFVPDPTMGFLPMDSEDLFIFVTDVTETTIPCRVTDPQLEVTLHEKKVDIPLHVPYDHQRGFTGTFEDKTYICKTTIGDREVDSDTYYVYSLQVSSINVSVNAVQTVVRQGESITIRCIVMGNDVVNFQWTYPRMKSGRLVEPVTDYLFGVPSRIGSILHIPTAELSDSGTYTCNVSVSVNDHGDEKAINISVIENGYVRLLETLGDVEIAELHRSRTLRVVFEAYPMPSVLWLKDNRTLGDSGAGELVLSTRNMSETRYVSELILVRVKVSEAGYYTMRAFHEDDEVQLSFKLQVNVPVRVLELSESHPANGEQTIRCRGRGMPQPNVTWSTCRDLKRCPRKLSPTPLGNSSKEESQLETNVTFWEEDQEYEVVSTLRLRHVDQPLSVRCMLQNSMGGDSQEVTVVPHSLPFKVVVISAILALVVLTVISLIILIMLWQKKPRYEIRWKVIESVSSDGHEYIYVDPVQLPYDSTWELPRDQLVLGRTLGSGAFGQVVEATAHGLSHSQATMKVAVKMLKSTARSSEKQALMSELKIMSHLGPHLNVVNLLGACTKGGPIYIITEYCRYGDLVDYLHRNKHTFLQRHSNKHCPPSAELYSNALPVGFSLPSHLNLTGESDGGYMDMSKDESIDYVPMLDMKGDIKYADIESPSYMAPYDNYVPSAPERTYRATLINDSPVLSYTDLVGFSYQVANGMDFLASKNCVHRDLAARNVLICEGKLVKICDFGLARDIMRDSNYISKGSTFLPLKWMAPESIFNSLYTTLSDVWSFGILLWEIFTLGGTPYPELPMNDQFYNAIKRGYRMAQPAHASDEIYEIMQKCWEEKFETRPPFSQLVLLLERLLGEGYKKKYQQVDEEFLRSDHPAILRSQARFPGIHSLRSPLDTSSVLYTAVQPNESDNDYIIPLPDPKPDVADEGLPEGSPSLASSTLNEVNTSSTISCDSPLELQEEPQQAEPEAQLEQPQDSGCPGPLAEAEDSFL
Outline: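 Male C57Bl/6J mice sacrificed after 3 days UUO; ip sunitinib malate 50 mg/kg, with 2nd/3rd doses at 24 and 48 h. Cortex homogenized in RIPA with protease/phosphatase inhibitors and EDTA. Blots blocked 1 h at room temperature in 5% milk/TBS-T. Probed overnight at 4°C with rabbit anti-p-PDGFR-β (Tyr740, 1:200) or β-actin (1:1000) in TBS-T/5% BSA.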

[6] = Renal accumulation pharmacokinetics after a single intravenous injection; assay type: in vivo, mice
Outline: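 After one intravenous dose of sunitinib malate, 1.7 μmol/kg (0.9 mg/kg), to male C57Bl/6J mice, kidneys were collected at set times and frozen at −80°C. Kidneys were homogenised in 4% BSA to 0.1 g tissue/mL. Sunitinib was measured by LC-MS/MS against homogenate standards of 10–500 ng/mL, and renal levels are expressed as % of injected dose.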

[7] = mice, single iv, equimolar 1.7 μmol/kg, kidneys
[8] = mice, single iv, equimolar 1.7 μmol/kg, kidneys, listed as sunitinib

## CCN(CC)CCNC(=O)c1c(C)[nH]c(/C=C2\C(=O)Nc3ccc(F)cc32)c1C [Sunitinib, sunitinib]
P-glycoprotein (P-gp)
  substrate of efflux transporter P-gp: substrate
HK-2 cells
  IC50: 12 µM
[1]
  renal mRNA expression of collagen 1A2, PAI-1, fibronectin, MCP-1: significantly lower renal mRNA levels of collagen 1A2 and fibronectin
[2]; C57Bl/6J, mouse, plasma, iv, 0.9 mg/kg
  half-life: 25 min
[2]; mice, single iv, equimolar 1.7 μmol/kg, plasma
  Peripheral distribution volume (V2): 87 mL
[2]; mice, single iv, equimolar dose
  initial distribution volume (V1) relative to 17864-ULS-lysozyme: over 15 fold
[3]; listed as sunitinib
  antifibrotic effect: reduction of some of the studied markers
[3]; listed as sunitinib malate
  antifibrotic effect: antifibrotic responses
[4]
  inhibitory effect on phosphorylation of tyrosine kinases: strongly inhibited multiple kinases
ABCG2
  substrate of efflux transporter ABCG2: substrate
[5]
  renal deposition of α-SMA, collagen IV, and vimentin: decreased the deposition of vimentin in the kidneys, although these differences were not significant
PDGFR-β
  p-PDGFR-β levels in the renal cortex: decreased p-PDGFR-β levels in the renal cortex
[6]; C57BI/6 J, mouse, kidneys, iv, 0.9 mg/kg
  half-life: 66 min
[6]; mice, after administration
  time to almost complete elimination from the kidneys: ≤ 12 h
[6]; mice, single iv, equimolar 1.7 μmol/kg
  time to maximum renal levels: ≤ 30 min
[6]; [7]
  AUC0–∞: 9.4% dose*hours
  Cmax (% of the dose): 4.9%
[6]; [8]
  AUC0–∞: 9.4 % dose*hours
  Cmax (% of the dose): 4.9%
